The species entered for assay [1] is Homo sapiens. The assay is described as follows: Binding affinity to human c-myc G-quadruplex Pu18 DNA assessed as change melting temperature at 2.0 uM by FRET melting assay. Put shortly: (§1)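 FRET melting of dual-labelled Pu18 (5'-FAM/3'-TAMRA), 0.2 μM, in 10 mM Tris–HCl pH 7.2 with 0.2 mM KCl, compound 2.0 μM; fluorescence recorded on a real-time PCR instrument; Tm read from melting curves, ΔTm relative to no-compound control.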

Assay [2] in a line: Inhibition of human c-myc G-quadruplex Pu27 DNA amplification at 5.0 uM by PCR-stop assay. Summed up: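 PCR-stop: Pu27 template with complementary oligomer in 1× PCR buffer, 0.16 mM dNTP, 2.5 U Taq, compound at 1.0, 2.5, 4.0 or 5.0 μM; 94 °C 3 min, then 30 cycles of 94/58/72 °C for 30 s each; products on 15% native PAGE in TBE, silver stained.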
Assay [3] can be described thus: Binding affinity to duplex F10T DNA assessed as melting temperature at 2.0 uM by FRET melting assay.
Assay [4] is filed under the species Homo sapiens. The assay is described as follows: Binding affinity to duplex F10T DNA assessed as change melting temperature at 2.0 uM by FRET melting assay.
The subject of assay [5] is NCI. The assay can be described thus: Cytotoxicity against human NCI cells by MTT assay. It counts as functional, cell-based. Summed up:
(§2)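 MTT cytotoxicity assay against tumour cells; IC50 taken as mean of three independent assays.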

Assay [6] in a line: Cytotoxicity against human GLC cells by MTT assay. It is filed as functional, cell-based. Put shortly: as §2
(Tetrazolium assays rely on reduction of a dye to a coloured formazan, in cell work by metabolically active cells.)

For assay [7], the species on record is Homo sapiens. The assay is described as follows: Binding affinity to human c-myc G-quadruplex Pu18 DNA assessed as melting temperature at 2.0 uM by FRET melting assay. Summed up:
as §1

For assay [8], the system named is HL-60. The assay can be described thus: Inhibition of human c-myc gene transcription in HL60 cells at 0.7-1.7 uM after 4 days by RT-PCR. It is filed as functional, cell-based.
The species named for assay [9] is Homo sapiens. The assay can be described thus: Induction of G-quadruplex formation in human c-myc Pu27 DNA at 10 uM […] by gel electrophoresis.
Assay [10] deals with HL-60. The assay is described as follows: Antiproliferative activity against human HL60 cells assessed as cell count and viability at 5 to 10 uM. It counts as functional, cell-based. Put shortly:
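HL60 cells (RPMI-1640, 10% FBS, penicillin/streptomycin, 37 °C, 5% CO2), about 5000 per well, given freshly dissolved compound at 0–10 μM for 4 days, re-dosed at day 5 for a further 4 days; cell count and viability by trypan blue exclusion daily from day 1 to day 8.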

The record followed here is ChEMBL document CHEMBL1156609, “9-N-Substituted berberine derivatives: stabilization of G-quadruplex DNA and down-regulation of oncogene c-myc” (Bioorg Med Chem, 2008).

The source made the active and inactive calls. The rule behind the calls is not given here.

In general, ΔTm refers to the change in melting temperature against a reference sample. One may read the IC50 as the concentration at which inhibition is half-maximal. A higher IC50 goes with weaker potency. Take `COc1ccc2cc3[n+](cc2c1NCCN1CCCCC1)CCc1cc2c(cc1-3)OCO2`: the ΔTm in assay [1] was 20 °C; in assay [4], 0 °C. For the same compound, the IC50 in assay [2] was 4 µM; in [5], 22 µM; in assay [6], 38 µM. In addition, the Tm is 58 °C in assay [3] and 74 °C in assay [7].
Regarding `COc1ccc2cc3[n+](cc2c1NCCN1CCOCC1)CCc1cc2c(cc1-3)OCO2`, the ΔTm in assay [1] is 18 °C; in [4] it was 1 °C. Moreover, the IC50 in assay [2] turned out to be 7.1 µM; in assay [5], 50 µM; in assay [6], 50 µM. Moreover, the Tm in [3] stood at 59 °C; in [7], 72 °C.
With `COc1ccc2cc3[n+](cc2c1NCCc1ccccc1)CCc1cc2c(cc1-3)OCO2`, the ΔTm in [1] stood at 20 °C; in assay [4], 1 °C. The IC50 amounted to 3.6 µM in assay [2], 2 µM in [5] and 18 µM in [6]. In addition, the Tm was 59 °C in assay [3] and 74 °C in assay [7].
Consider `COc1ccc2cc3[n+](cc2c1NCCCN1CCCCC1)CCc1cc2c(cc1-3)OCO2`, for which the ΔTm came to 24 °C in assay [1] and 1 °C in assay [4]. For the same compound, the half-inhibitory concentration (IC50) in assay [2] was 3.2 µM; in [5] it was 38 µM; in [6] it was 69 µM. The results for the Tm in [3] and in [7] were 59 °C and 78 °C, respectively.
As for `COc1ccc2cc3[n+](cc2c1NCCCN1CCCC1)CCc1cc2c(cc1-3)OCO2`, the ΔTm was determined as 25 °C in assay [1] and 2 °C in [4]. In addition, the IC50 in assay [2] was 2.3 µM; in assay [5], 22 µM; in assay [6] it was 32 µM. Besides, the results for the Tm in [3] and in [7] were 60 °C and 78 °C, respectively.
As to `COc1ccc2cc3[n+](cc2c1OC)CCc1cc2c(cc1-3)OCO2`, the ΔTm in [1] is 1 °C; in assay [4] it was 2 °C. Besides, the Tm in assay [7] was 55 °C.
Consider `COc1ccc2cc3[n+](cc2c1NCCCN(C)C)CCc1cc2c(cc1-3)OCO2`, for which the ΔTm in [1] came out at 20 °C; in assay [4], 1 °C. For the same compound, the IC50 in [2] was 3.3 µM; in [5], 29 µM; in [6], 64 µM. Besides, the Tm came to 59 °C in assay [3] and 74 °C in assay [7].
With `COc1ccc2cc3[n+](cc2c1NCCN(C)C)CCc1cc2c(cc1-3)OCO2`, the ΔTm in assay [1] came out at 19 °C; in assay [4] it was 0 °C. Also, the IC50 in assay [2] was 3.9 µM; in assay [5], 36 µM; in assay [6] it was 56 µM. Moreover, the Tm in assay [3] amounted to 58 °C; in [7], 73 °C.
In the case of `COc1ccc2cc3[n+](cc2c1NCCCCCCN)CCc1cc2c(cc1-3)OCO2`, the ΔTm was found to be 29 °C in assay [1] and 2 °C in assay [4]. The result in [8], in assay [9] and in assay [10] was Active. In addition, the IC50 worked out at 2 µM in assay [2], 4 µM in assay [5] and 9 µM in [6]. The Tm worked out at 60 °C in [3] and 83 °C in [7].
For the compound `COc1ccc2cc3[n+](cc2c1NCCCN1CCOCC1)CCc1cc2c(cc1-3)OCO2`, the ΔTm was 17 °C in [1] and 0 °C in assay [4]. In addition, the IC50 in [2] was determined as 4.8 µM; in [5], 85 µM; in assay [6] it was 102 µM. Moreover, the Tm turned out to be 58 °C in assay [3] and 71 °C in [7].
As to `COc1ccc2cc3[n+](cc2c1NCCO)CCc1cc2c(cc1-3)OCO2`, the ΔTm in assay [1] turned out to be 12 °C; in assay [4], 0 °C. Moreover, the IC50 in assay [2] turned out to be 5.5 µM; in assay [5], 35 µM; in [6] it was 51 µM. Also, the Tm in assay [3] is 58 °C; in [7], 66 °C.
